# Source: PubChem BioAssay
# Hits are enriched below; roughly 3.1% of the tested compounds scored in any of these assays.
# KCNK3 inh – human KCNK3 channel inhibitors, primary screen, CHO cells, FluxOR thallium flux, B-score; FluxOR fluorescence; active compounds read low; B-score at 10 µM; hit rate 0.84% among 340,000;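 active = B-score under library mean minus 4 SD, starting fluorescence ratio at most library mean plus 5 SD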;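 also: more negative B-score means stronger inhibition of thallium flux through KCNK3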
# hERG protect – hERG rescue from dofetilide block, primary screen, cell-based, CHO-hERG, FluxOR thallium flux, dofetilide IC70; hit rate 0.51% among 310,000; Voltage-gated inwardly rectifying potassium channel KCNH2 (Homo sapiens), Q12809; dofetilide IC70 present; activation (rescue from dofetilide block), less the hit threshold, % at 10 µM;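 active = activation above the mean of controls blocked by dofetilide plus 5 SD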;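 also: thallium influx through hERG after potassium depolarization seen as dye fluorescence rise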
# Target sequence (Q12809 whole entry, looked up): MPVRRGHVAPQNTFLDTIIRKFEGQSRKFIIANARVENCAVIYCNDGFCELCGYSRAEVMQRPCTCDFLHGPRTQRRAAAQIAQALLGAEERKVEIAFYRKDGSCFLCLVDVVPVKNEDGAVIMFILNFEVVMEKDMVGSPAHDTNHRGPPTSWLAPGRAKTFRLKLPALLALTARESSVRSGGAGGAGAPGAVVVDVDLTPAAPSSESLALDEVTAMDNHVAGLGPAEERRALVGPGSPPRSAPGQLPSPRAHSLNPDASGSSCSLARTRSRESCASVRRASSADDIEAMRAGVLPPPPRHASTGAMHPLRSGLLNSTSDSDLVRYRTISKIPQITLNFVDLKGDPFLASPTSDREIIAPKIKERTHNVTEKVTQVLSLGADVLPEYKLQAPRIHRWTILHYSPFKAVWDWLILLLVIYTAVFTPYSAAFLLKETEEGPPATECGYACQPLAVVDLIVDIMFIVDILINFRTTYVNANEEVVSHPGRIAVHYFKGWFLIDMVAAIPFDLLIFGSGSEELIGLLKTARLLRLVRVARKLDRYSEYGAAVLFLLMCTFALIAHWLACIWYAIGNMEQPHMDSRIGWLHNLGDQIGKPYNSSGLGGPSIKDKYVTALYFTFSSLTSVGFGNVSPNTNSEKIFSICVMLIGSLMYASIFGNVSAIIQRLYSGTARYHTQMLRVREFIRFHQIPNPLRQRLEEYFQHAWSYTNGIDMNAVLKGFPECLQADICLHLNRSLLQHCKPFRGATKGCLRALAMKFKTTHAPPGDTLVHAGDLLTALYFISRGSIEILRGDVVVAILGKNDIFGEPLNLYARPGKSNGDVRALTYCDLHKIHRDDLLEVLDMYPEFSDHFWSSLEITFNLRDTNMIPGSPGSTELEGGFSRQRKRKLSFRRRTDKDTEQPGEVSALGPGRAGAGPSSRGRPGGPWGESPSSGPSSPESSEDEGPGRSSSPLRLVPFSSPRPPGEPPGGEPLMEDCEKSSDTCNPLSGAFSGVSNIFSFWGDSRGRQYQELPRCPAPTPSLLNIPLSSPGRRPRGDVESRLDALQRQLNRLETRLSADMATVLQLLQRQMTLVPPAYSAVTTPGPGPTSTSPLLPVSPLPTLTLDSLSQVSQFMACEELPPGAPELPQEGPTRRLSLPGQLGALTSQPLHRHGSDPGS
# KCNK9 inh – KCNK9 potassium channel inhibitors, primary screen, HEK293 cells, thallium flux; Potassium channel subfamily K member 9 (Homo sapiens), Q9NPC2; FluxOR thallium flux fluorescence; active compounds read low; B-score at 10 µM; hit rate 1.2% among 310,000;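 active = ratio B-score over 3 SD below the library mean, with starting fluorescence within 5 SD of its mean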;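 also: negative B-score means less thallium flux so channel inhibition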
# KCNQ1 pot – potentiators or activators of KCNQ1 channel, primary screen, cell-based, thallium flux, high-throughput; Potassium voltage-gated channel subfamily KQT member 1 (Homo sapiens), P51787; hit rate 0.35% among 310,000; CHO-K1 KCNQ1, thallium flux FluxOR fluorescence; active compounds read high; B-score at 10 µM;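 active = fluorescence ratio B-score, a plate-corrected score, at least three library SD, with initial intensity B-score within 5 SD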
#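 Medium – assay buffer, equal DMSO in all wells · Material – CHO-K1 cell line with stable KCNQ1 potassium channel expression · Signal – kinetic FluxOR thallium fluorescence, 10-s 1-Hz baseline, 110-s post-stimulus read · Compound – single concentration per compound, DMSO matched to controls · Schedule – 37 °C overnight plating, 90-min dark dye load, 20-min compound pretreatment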
# KCNQ1 inh – inhibitors of human KCNQ1 channel, primary screen, cell-based, thallium flux, high-throughput; CHO-K1 KCNQ1, FluxOR thallium flux fluorescence; active compounds read high; hit rate 1.3% among 310,000; Potassium voltage-gated channel subfamily KQT member 1 (Homo sapiens), P51787; B-score at 10 µM;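 active = compounds whose thallium flux B-score, printed positive for inhibition, exceeds three library SD while starting fluorescence stays within three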;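 also: channel opened by potassium depolarization with thallium stimulus after 20 min compound exposure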
# KCNK9 inh conf – KCNK9 potassium channel inhibitors, confirmation, HEK293 cells, thallium flux, duplicate; FluxOR thallium flux fluorescence; hit rate 43% among 4,900; shares compounds with KCNK9 inh; AID 492992, 2010; inhibition, % at 10 µM;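 active = thallium signal inhibited by more than 5 SD of the compound-free buffer control wells, on both duplicate plates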;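 also: 0% = assay buffer control wells without compound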
# Kir2-1 spec – mouse Kir2.1 channel inhibition, confirmation, selectivity assay for KCNK9 modulator project, cell-based, HEK293, thallium flux; shares compounds with KCNK9 inh; Kir2.1 cells, FluxOR thallium flux fluorescence; inhibition, % at 10 µM; hit rate 4% among 4,900; AID 492993, 2010;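 active = thallium signal drop more than 5 SD beyond the mean of the no-compound control wells, seen in both duplicate plates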;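 also: signal is fluorescence rise after thallium addition divided by baseline fluorescence; plate controls were assay buffer only for no effect and full block by chlorpromazine control for full effect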
# KCNK9 uninduced – thallium flux in non-induced HEK293 cells, confirmation, counter-screen for KCNK9 inhibitor project, cell-based, second counter screen, non-induced KCNK9-HEK293; shares compounds with KCNK9 inh; FluxOR thallium flux; inhibition, % at 10 µM; hit rate 40% among 4,900;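 active = thallium signal drop beyond 5 SD of the untreated control mean, on both duplicate plates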;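 also: plate controls were buffer only IC0 wells for no effect and SID17386958 at its maximal inhibitory level for full effect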
# * = called active by the depositor; i = inactive; · = not tested or not shown.
SMILES,KCNK3 inh,hERG protect,KCNK9 inh,KCNQ1 pot,KCNQ1 inh,KCNK9 inh conf,Kir2-1 spec,KCNK9 uninduced
COc1cc(CN2CCN(Cc3ccccc3C(F)(F)F)CC2)cc(OC)c1OC,i,-7,i,i,i,i,i,i
O=C(NCCN1CCN(C(=O)c2cccc(OC(F)F)c2)CC1)c1cccc(OC(F)F)c1,i,·,·,·,·,·,·,·
CC1(C)Cc2ccccc2C(N/N=C/c2ccc(Cl)cc2)=N1,i,-12,i,i,i,i,i,i
COc1ccc(/C(N)=N/OC(=O)CSc2ccc(C)cc2)cc1OC,i,-8,i,i,i,·,·,·
CCn1nnnc1SCC(=O)N1c2ccccc2Sc2ccccc21,i,1,i,i,i,i,i,i
C[C@@H](NC(=O)c1nc[nH]c1C(=O)N(C)Cc1ccccc1)c1ccccc1,i,·,·,·,·,·,·,·
COc1ccc(-c2nc(CN3CCN(c4cc(C)nc(C)c4)CC3)c(C)o2)c2ccccc12,i,-20,i,i,i,·,·,·
COc1ccccc1/C=C(/C(=O)OCC(N)=O)c1ccccc1,i,-4,i,i,i,·,·,·
CCC(C)(C)n1nnnc1C(c1cccc(C#N)c1)N1CCN(c2cccc(C)c2C)CC1 (centres undefined),-9.5*,-7,-17*,i,i,74%*,i,38%*
Cc1cc2c(=O)n(CC(=O)NCC(=O)N3CCN(Cc4ccccc4)CC3)cnc2s1,i,-6,-11*,i,i,i,i,i
C/C=C1\COC(C(=O)NCc2ccccc2)(C(F)(F)F)C=C1C=C1CCCCC1 (centres undefined),i,-16,i,i,7*,i,i,i
Cc1ccc(C(=O)CN2CCN(c3ccccn3)CC2)c(C)c1,i,-11,i,i,i,·,·,·
O=C(NC(=S)N1CCCc2ccccc21)c1ccccc1,i,2,i,i,i,·,·,·
COc1cccc(C(=O)Oc2ccc(/C=N/NC(=O)c3ccncc3)cc2OC)c1,i,-5,i,i,i,·,·,·
COc1cccc(OCCNc2cc(Cl)ccc2[N+](=O)[O-])c1,i,-20,-12*,i,i,54%*,i,34%*
CC1/C(=C\c2ccc(Cl)cc2)C(=O)C2CC1C2(C)C (centres undefined),i,-5,i,i,i,i,i,i
Cn1c(C(N)=O)cnc1Sc1ncc(C(F)(F)F)cc1Cl,i,-5,i,i,i,·,·,·
Cc1ccc(S(=O)(=O)NCCC(=O)NC2CCC(C)CC2)cc1 (centres undefined),i,·,·,·,·,·,·,·
CN(CC(=O)NCCCc1ccccc1)Cc1ccc(Br)cc1,i,-11,i,i,i,·,·,·
CCC(=O)Oc1c(S(=O)(=O)c2ccc(C)cc2)c(C)nn1C(C)(C)C,i,·,·,·,·,·,·,·
COc1cc(-c2nc(-c3ccc4c(c3)-c3ccccc3S4(=O)=O)c(-c3ccccc3)[nH]2)cc(OC)c1O,-10*,-9,-16*,i,6*,69%*,i,28%*
CCCNC(=O)c1onc(CSc2ccc(Cl)cc2)c1C(=O)NC(C)C,i,-13,i,i,i,i,i,i
COC(=O)C(c1ccccc1)C(C(=O)OC)c1ccccc1 (centres undefined),i,-7,i,i,i,·,·,·
COc1ccccc1C1CCCN1Cc1nc(-c2ccc(C)s2)oc1C (centres undefined),i,-7,i,i,i,·,·,·
CCN(Cc1ccccc1)Cc1nc(CCc2ccccc2)no1,i,-15,i,i,i,·,·,·
SMILES,KCNK3 inh,hERG protect,KCNK9 inh,KCNQ1 pot,KCNQ1 inh,KCNK9 inh conf,Kir2-1 spec,KCNK9 uninduced
CCN(CC)S(=O)(=O)c1ccc(-n2cnc3cc(C)c(C)cc32)nc1,i,-9,i,i,i,·,·,·
COc1ccc(Br)cc1CN(C)CC(=O)Nc1ccccc1Cl,i,-14,-8.7*,i,i,34%*,36%*,36%*
Cc1nn2c(NCc3ccccn3)c3c(nc2c1-c1ccccc1)CCC3,i,-19,i,i,i,·,·,·
O=C(Cn1c(=O)n(Cc2ccco2)c(=O)c2c3c(sc21)CCCCC3)Nc1ccccc1,i,1,i,i,6*,i,i,34%*
COc1ccc2nc(Nc3nc(CSc4ccc(C)cc4)cc(=O)[nH]3)nc(C)c2c1,i,-6,i,i,i,i,i,i
Oc1ccccc1CNCC12CC3CC(CC(C3)C1)C2,i,-4,i,i,i,·,·,·
CCC(C)C(=O)Nc1ccc(S(=O)(=O)N2CCCC2)cc1 (centres undefined),i,-5,i,i,i,·,·,·
O=C(Nc1cccc(Cl)c1)c1cccc(Oc2ccc([N+](=O)[O-])cc2Cl)c1,i,-14,i,i,i,i,i,i
COC(=O)C(C)Oc1cc(OC(C)C(=O)OC)c2c(C)c(Cl)c(=O)oc2c1 (centres undefined),i,-10,i,i,i,i,i,i
Cc1cccc(C)c1NC(=O)CNC(=O)CNC(=O)c1ccc2c(c1)OCO2,i,-12,i,i,i,·,·,·
CCOc1ccccc1N1CCN(S(=O)(=O)c2ccc(Cl)s2)CC1,i,-7,i,i,i,i,i,i
Cc1ccc(NC(=O)CSc2ncn(-c3ccccc3)n2)cc1C,i,-10,i,i,i,·,·,·
COc1cc(C2C3=C(COC3=O)Oc3cc4c(cc32)OCO4)ccc1O (centres undefined),i,·,·,·,·,·,·,·
N#CCc1cc2ccc3cccc4ccc(c1)c2c34,i,-3,i,i,i,·,·,·
C=CCCC1(C)C(=O)N(c2ccccc2)c2ccccc21 (centres undefined),i,-8,-8.9*,i,i,42%*,i,39%*
